The source made the active and inactive calls. No cut-off for these calls is given here.
Assays:
[1] = target: T1, Chromodomain Y-like protein (Homo sapiens) (UniProt Q9Y232); test: Binding affinity to CDYL in human SH-SY5Y cells assessed as reduction in protein degradation incubated for 4 mins at 55 degC for 4 mins by CETSA; type: cell-based
T1 sequence (whole entry): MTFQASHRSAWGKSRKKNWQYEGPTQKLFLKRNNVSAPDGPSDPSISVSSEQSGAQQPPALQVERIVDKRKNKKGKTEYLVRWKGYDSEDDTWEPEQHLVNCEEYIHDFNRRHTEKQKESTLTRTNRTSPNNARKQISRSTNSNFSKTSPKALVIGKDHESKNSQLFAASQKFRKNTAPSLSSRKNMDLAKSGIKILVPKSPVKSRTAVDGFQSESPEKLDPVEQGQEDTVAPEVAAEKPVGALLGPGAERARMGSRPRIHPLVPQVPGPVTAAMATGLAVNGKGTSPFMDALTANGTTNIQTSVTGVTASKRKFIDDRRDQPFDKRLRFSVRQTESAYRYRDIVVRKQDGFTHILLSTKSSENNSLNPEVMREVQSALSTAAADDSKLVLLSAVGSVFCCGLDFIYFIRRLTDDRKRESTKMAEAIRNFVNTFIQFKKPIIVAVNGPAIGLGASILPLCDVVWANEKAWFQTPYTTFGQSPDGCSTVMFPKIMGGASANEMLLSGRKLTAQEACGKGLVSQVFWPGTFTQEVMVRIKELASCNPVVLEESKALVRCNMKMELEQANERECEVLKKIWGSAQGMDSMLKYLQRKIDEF
Summary of the method: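 Lysates of SH-SY5Y cells, freeze-thawed three times, incubated with compound at 0–500 µM at 55 °C for 4 min. Supernatant isolated by centrifugation and CDYL read by immunoblot with densitometry.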

[2] = target: T1, Chromodomain Y-like protein (Homo sapiens); test: Inhibition of CDYL in human SH-SY5Y cells assessed as increase in VGF mRNA expression incubated for 24 hrs by RT-qPCR analysis; type: cell-based
Summary of the method: (§1)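 SH-SY5Y or HEK-293T cells grown in DMEM with 10% FBS and treated with compound for 24 h. mRNA quantified by SYBR green RT-qPCR after DNase treatment, 2^-ΔΔCt method with GAPDH as reference, relative to DMSO. Mean ± S.E.M. of triplicate experiments, Student's t-test.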

[3] = target: T1, Chromodomain Y-like protein (Homo sapiens); test: Inhibition of CDYL in human HEK293T cells assessed as increase in MYT1 mRNA expression at 50 to 200 uM incubated for 24 hrs by RT-qPCR analysis; type: cell-based; summary of the method: as §1
[4] = target: T2, Chromobox protein homolog 7 (Homo sapiens, UniProt O95931); test: Binding affinity to recombinant human N-terminal GST-tagged CBX7 (1 to 62 residues) expressed in Escherichia coli […] by SPR analysis
T2 sequence (O95931 whole entry): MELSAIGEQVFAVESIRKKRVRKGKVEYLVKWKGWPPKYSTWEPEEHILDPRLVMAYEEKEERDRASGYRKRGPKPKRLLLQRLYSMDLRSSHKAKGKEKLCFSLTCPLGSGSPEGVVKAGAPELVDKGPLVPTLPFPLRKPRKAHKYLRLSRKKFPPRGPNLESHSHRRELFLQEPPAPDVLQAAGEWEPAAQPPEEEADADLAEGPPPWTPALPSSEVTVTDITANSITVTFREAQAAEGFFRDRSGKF
Summary of the method: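 Chromodomain expressed with N-terminal GST tag in E. coli BL21 (IPTG 0.2 mM at OD600 0.6–0.8, 28 C for 6 h), GSTrap purified, tag cleaved by PreScission protease, amine-coupled to CM5 chip at pH 4.0–4.5 (5000–10000 RU). […] Mean ± SD of at least two replicates, each in duplicate.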

[5] = target: T3, Chromodomain Y-like protein (Mus musculus) (UniProt Q9WTK2); test: Inhibition of CDYL in C57BL/6 mouse hippocampal neurons as increase in BDNF mRNA expression at 150 uM incubated for 24 hrs by RT-qPCR analysis
T3 sequence (whole entry): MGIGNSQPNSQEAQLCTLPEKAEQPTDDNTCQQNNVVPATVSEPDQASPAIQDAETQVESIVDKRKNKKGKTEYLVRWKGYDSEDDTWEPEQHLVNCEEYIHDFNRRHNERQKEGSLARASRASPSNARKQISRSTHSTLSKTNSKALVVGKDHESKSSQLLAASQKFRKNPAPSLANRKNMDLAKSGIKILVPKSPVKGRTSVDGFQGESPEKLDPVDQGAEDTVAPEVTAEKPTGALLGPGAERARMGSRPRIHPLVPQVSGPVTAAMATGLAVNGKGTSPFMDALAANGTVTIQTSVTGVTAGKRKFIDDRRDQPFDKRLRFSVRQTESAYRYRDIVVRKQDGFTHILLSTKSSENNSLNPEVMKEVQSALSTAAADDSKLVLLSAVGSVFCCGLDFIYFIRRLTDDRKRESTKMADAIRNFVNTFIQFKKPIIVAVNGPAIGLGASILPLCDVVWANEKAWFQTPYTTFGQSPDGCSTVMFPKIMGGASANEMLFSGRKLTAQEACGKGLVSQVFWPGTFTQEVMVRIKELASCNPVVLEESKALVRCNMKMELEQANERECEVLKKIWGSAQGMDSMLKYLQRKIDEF
Summary of the method: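 Mouse cortical or hippocampal neurons, dissociated with trypsin and kept in Neurobasal/B27, treated with 150 µM compound for 24 h. mRNA measured by SYBR green RT-qPCR with the 2^-ΔΔCt method, GAPDH as reference, relative to DMSO. Mean ± S.E.M. of triplicate experiments, Student's t-test.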

[6] = target: T1, Chromodomain Y-like protein (Homo sapiens); test: Inhibition of CDYL in human SH-SY5Y cells assessed as decrease in enrichment of CDYL at MYT1 promoter site at 150 uM incubated for 24 hrs by ChIP-qPCR analysis; type: cell-based
Summary of the method: (§2)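 About 1×10^7 SH-SY5Y cells given 150 µM compound or DMSO for 24 h, fixed in 1% formaldehyde for 10 min. Chromatin immunoprecipitated overnight-style (12 h, 4 °C) with CDYL or H3K27me3 antibody, captured on Protein A/G beads, washed, decrosslinked at 65 °C. Promoter DNA quantified by qPCR, mean ± S.E.M. of triplicate experiments, Student's t-test.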

[7] = target: T1, Chromodomain Y-like protein (Homo sapiens); test: Inhibition of CDYL in human SH-SY5Y cells assessed as decrease in enrichment of H3K27me3 at VGF promoter site at 150 uM incubated for 24 hrs by ChIP-qPCR analysis; type: cell-based; summary of the method: as §2
[8] = target: T1, Chromodomain Y-like protein (Homo sapiens); test: Inhibition of CDYL in human SH-SY5Y cells assessed as increase in MYT1 mRNA expression incubated for 24 hrs by RT-qPCR analysis; type: cell-based; summary of the method: as §1
[9] = target: T4, Chromodomain Y-like protein (Homo sapiens, UniProt Q9Y232); test: Binding affinity to recombinant human N-terminal GST-tagged CDYL (1 to 60 residues) expressed in Escherichia coli […] by SPR analysis
T4 sequence (Q9Y232 whole entry): T1 sequence (whole entry)
Summary of the method: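 GST-tagged chromodomain expressed in E. coli BL21 with 0.2 mM IPTG at 28 °C for 6 h. Purified on GSTrap, tag removed with PreScission protease. Amine-coupled to CM5 chip at pH 4.0–4.5 (5000–10000 RU). Compound run as a 1.5- or 2-fold series from 100 µM in PBSP with 5% DMSO, 25 °C, 30 µL/min, 60 s association and 60 s dissociation.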

O=C(Cn1c(=O)oc2ccccc21)N1CCC(N2CCCC2)CC1
inhibition [1]: Dose-dependent effect
Activity [2]: Dose-dependent effect
Activity [3]: Active
Kd [4]: 16.2 µM
Activity [5]: Active
inhibition [6]: Active
inhibition [7]: Active
Activity [8]: Dose-dependent effect
Kd [9]: 0.5 µM

— ChEMBL document CHEMBL4359913, “Identification and characterization of benzo[d]oxazol-2(3H)-one derivatives as the first potent and selective small-molecule inhibitors of chromodomain protein CDYL” (Eur J Med Chem, 2019)
